Measurements from ChEMBL document CHEMBL3286205, “Optimization of diaryl amine derivatives as kinesin spindle protein inhibitors” (Bioorg Med Chem, 2014).
In brackets after ≈: the same amount, converted by molar mass.

Tests used:
[1] = Thermodynamic solubility of the compound in 50% EtOH/1/15 M phosphate buffer at pH 7.4 after 48 hrs by HPLC analysis; format: physicochemical; details: read-out: Therm_solubility
How it was run: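 Solid compound in 0.5 mL of 1/15 M phosphate buffer (pH 7.4) plus 0.5 mL EtOH was shaken 48 h at 25 °C and filtered. m-Cresol internal standard was added (0.05 mg/mL final), the sample diluted in DMF and analysed by HPLC-UV at 254 nm. Concentration came from the peak-area ratio against a calibration curve, corrected for dilution.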

[2] = Thermodynamic solubility of the compound in 1/15 M phosphate buffer at pH 7.4 after 48 hrs by HPLC analysis; format: physicochemical; details: read-out: Therm_solubility
How it was run: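 Solid compound in 1.0 mL of 1/15 M phosphate buffer (pH 7.4) was shaken 48 h at 25 °C and filtered. m-Cresol internal standard was added (0.05 mg/mL final), the sample diluted in DMF and run on HPLC with UV at 254 nm. Concentration came from the sample/standard peak-area ratio against a calibration curve, corrected for dilution.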

[3] = target: T1, Kinesin-like protein KIF11 (Homo sapiens, UniProt P52732); test: Inhibition of C-terminal His-tagged KSP ATPase motor domain (unknown origin) expressed in bacteria incubated for 30 mins prior to ATP addition measured after 15 mins by luminescence assay
T1 sequence (P52732 whole entry): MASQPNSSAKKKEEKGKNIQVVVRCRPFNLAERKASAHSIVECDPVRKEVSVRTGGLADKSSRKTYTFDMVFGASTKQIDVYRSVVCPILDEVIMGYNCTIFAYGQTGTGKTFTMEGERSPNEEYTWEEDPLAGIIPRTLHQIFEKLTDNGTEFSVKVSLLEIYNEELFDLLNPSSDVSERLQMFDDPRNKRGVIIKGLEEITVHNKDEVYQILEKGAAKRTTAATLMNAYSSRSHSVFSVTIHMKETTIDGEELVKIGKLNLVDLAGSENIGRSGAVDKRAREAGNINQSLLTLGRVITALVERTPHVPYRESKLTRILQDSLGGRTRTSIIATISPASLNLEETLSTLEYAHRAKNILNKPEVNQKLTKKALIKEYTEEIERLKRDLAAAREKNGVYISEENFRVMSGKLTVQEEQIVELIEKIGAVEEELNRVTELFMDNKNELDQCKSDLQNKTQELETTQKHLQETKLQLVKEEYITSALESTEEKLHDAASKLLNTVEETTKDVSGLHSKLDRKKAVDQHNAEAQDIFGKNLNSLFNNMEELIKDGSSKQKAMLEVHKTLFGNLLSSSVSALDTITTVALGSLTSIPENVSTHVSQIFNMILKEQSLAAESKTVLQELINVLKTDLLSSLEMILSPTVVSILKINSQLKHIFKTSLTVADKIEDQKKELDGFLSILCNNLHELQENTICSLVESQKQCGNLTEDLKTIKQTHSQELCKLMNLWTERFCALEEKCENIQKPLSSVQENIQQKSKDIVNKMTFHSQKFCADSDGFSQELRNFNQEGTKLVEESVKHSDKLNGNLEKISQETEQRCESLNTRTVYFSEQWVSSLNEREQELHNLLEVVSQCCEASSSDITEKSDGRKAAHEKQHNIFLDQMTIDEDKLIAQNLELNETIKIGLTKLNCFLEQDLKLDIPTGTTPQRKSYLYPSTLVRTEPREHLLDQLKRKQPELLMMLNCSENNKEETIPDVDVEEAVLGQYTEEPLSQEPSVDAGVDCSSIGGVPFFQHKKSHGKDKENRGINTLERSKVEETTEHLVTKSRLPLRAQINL

[4] = Retention time of the compound by HPLC analysis; format: physicochemical
How it was run: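 Reverse-phase C18 HPLC (4.6 × 250 mm), eluted with a linear 30–70% MeCN gradient over 40 min in 0.1% TFA.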

A549 = test: Antiproliferative activity against human A549 cells assessed as growth inhibition after 72 hrs by MTS assay; format: functional, cell-based; details: A549, 72 h
How it was run: (§1)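 Media with 10% FBS at 37 °C, 5% CO2: A549 in DMEM (500 cells/well), HCT-116 in McCoy's 5A and MCF-7 in EMEM (5000 cells/well each). Cells settled 6 h, then got graded compound concentrations (0.1% final DMSO) for 72 h. After washing into phenol-red-free medium (1 h), MTS was added for 40 min and A490 read. IC50 came from mean inhibition rates of ≥3 experiments.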

HCT-116 = test: Antiproliferative activity against human HCT116 cells assessed as growth inhibition after 72 hrs by MTS assay; format: functional, cell-based; details: HCT-116, 72 h; how it was run: as §1
MCF7 = test: Antiproliferative activity against human MCF7 cells assessed as growth inhibition after 72 hrs by MTS assay; format: functional, cell-based; details: MCF7, 72 h; how it was run: as §1

SMILES | IC50 [3] [µM] | also measured
FC(F)(F)c1ccc2c(c1)[nH]c1ccccc12 |  | solubility thermodynamic at 48 h [1]: 424 µg/mL (≈ 1800 µM); solubility thermodynamic at 48 h [2]: < 1 µg/mL
FC(F)(F)c1ccc2c(c1)[nH]c1cnccc12 |  | solubility thermodynamic at 48 h [1]: 472 µg/mL (≈ 2000 µM); solubility thermodynamic at 48 h [2]: < 1 µg/mL
FC(F)(F)c1ccc2c(c1)[nH]c1ccncc12 |  | solubility thermodynamic at 48 h [1]: 1760 µg/mL (≈ 7450 µM); solubility thermodynamic at 48 h [2]: 3.16 µg/mL (≈ 13.4 µM)
FC(F)(F)c1cccc(Nc2cccnc2)c1 | 7 | solubility thermodynamic at 48 h [1]: 14300 µg/mL (≈ 60000 µM); solubility thermodynamic at 48 h [2]: 10.8 µg/mL (≈ 45.3 µM)
FC(F)(F)c1cccc(Nc2ccncc2)c1 | > 6.3 | solubility thermodynamic at 48 h [1]: 24000 µg/mL (≈ 101000 µM); solubility thermodynamic at 48 h [2]: 264 µg/mL (≈ 1110 µM)
Nc1ccc2c(c1)[nH]c1cc(C(F)(F)F)ccc12 | 0.27 | 
CC(=O)Nc1ccc2c(c1)[nH]c1cc(C(F)(F)F)ccc12 | 0.085 | 
O=[N+]([O-])c1ccc2[nH]c3cc(C(F)(F)F)ccc3c2c1 | 0.043 | 
Nc1ccc2[nH]c3cc(C(F)(F)F)ccc3c2c1 | 0.55 | 
O=[N+]([O-])c1cccc(Nc2cccc(C(F)(F)F)c2)c1 | > 6.3 | 
Nc1cccc(Nc2cccc(C(F)(F)F)c2)c1 | > 6.3 | 
NC(=O)Nc1cccc(Nc2cccc(C(F)(F)F)c2)c1 | > 6.3 | 
O=[N+]([O-])c1ccc(Nc2cccc(C(F)(F)F)c2)cc1 | 3.2 | 
Nc1ccc(Nc2cccc(C(F)(F)F)c2)cc1 | > 6.3 | 
NC(=O)Nc1ccc(Nc2cccc(C(F)(F)F)c2)cc1 | 0.39 | 
O=C1CCc2cc(Nc3cccc(C(F)(F)F)c3)ccc2N1 | 0.045 | solubility thermodynamic at 48 h [1]: 1800 µg/mL (≈ 5880 µM); solubility thermodynamic at 48 h [2]: < 1 µg/mL; Retention_time [4]: 24.4 min; IC50 (A549): 4.2 µM; IC50 (HCT-116): 8.9 µM; IC50 (MCF7): 11 µM
O=C1CCc2cc(Oc3cccc(C(F)(F)F)c3)ccc2N1 | 2 | 
O=C1CCc2cc(Sc3cccc(C(F)(F)F)c3)ccc2N1 | > 6.3 | 
O=C1CCc2cc(Nc3ccc(C(F)(F)F)cc3)ccc2N1 | 0.33 | 
O=C1CCc2cc(Oc3ccc(C(F)(F)F)cc3)ccc2N1 | > 6.3 | 
O=C1CCc2cc(Sc3ccc(C(F)(F)F)cc3)ccc2N1 | > 6.3 | 
O=C1CCc2cc(Nc3ccccc3C(F)(F)F)ccc2N1 | > 6.3 | 
O=C1CCc2cc(Nc3ccccc3)ccc2N1 | > 6.3 | 
CCc1cccc(Nc2ccc3c(c2)CCC(=O)N3)c1 | 0.81 | 
CC(C)c1cccc(Nc2ccc3c(c2)CCC(=O)N3)c1 | 0.43 | 
CC(C)(C)c1cccc(Nc2ccc3c(c2)CCC(=O)N3)c1 | 0.16 | 
O=C1CCc2cc(Nc3cc(C(F)(F)F)cc(C(F)(F)F)c3)ccc2N1 | > 6.3 | 

SMILES | IC50 [3] [µM] | also measured
O=C1CCc2cc(Nc3cccc(-c4ccccc4)c3)ccc2N1 | > 6.3 | 
O=C1CCc2cc(Nc3cccc(Oc4ccccc4)c3)ccc2N1 | > 6.3 | 
COc1cccc(Nc2ccc3c(c2)CCC(=O)N3)c1 | > 6.3 | 
O=C1CCc2cc(Nc3cccc(OC(F)(F)F)c3)ccc2N1 | 1.2 | 
O=C1CCc2cc(Nc3cccc(O)c3)ccc2N1 | > 6.3 | 
O=C1CCc2cc(Nc3cccc([N+](=O)[O-])c3)ccc2N1 | 0.44 | 
Nc1cccc(Nc2ccc3c(c2)CCC(=O)N3)c1 | > 6.3 | 
COC(=O)c1cccc(Nc2ccc3c(c2)CCC(=O)N3)c1 | > 6.3 | 
O=C1CCc2cc(Nc3cccc(C(=O)O)c3)ccc2N1 | > 6.3 | 
O=C1CCc2cc(Nc3cc(C(F)(F)F)ccn3)ccc2N1 | 0.068 | solubility thermodynamic at 48 h [1]: 3510 µg/mL (≈ 11400 µM); solubility thermodynamic at 48 h [2]: 6.12 µg/mL (≈ 19.9 µM); Retention_time [4]: 7 min; IC50 (A549): 2.5 µM; IC50 (HCT-116): 4.4 µM; IC50 (MCF7): 8 µM
O=C1CCc2ccc(Nc3cccc(C(F)(F)F)c3)cc2N1 | > 6.3 | 
O=C1COc2ccc(Nc3cccc(C(F)(F)F)c3)cc2N1 | > 6.3 | 
O=c1ccc2ccc(Nc3cccc(C(F)(F)F)c3)cc2[nH]1 | 4.6 | 
O=C1CCc2c(cccc2Nc2cccc(C(F)(F)F)c2)N1 | > 6.3 | 
O=C1Cc2cc(Nc3cccc(C(F)(F)F)c3)ccc2N1 | 3.6 | 
O=c1[nH]c2ccc(Nc3cccc(C(F)(F)F)c3)cc2o1 | > 6.3 | 
O=c1[nH]c2ccc(Nc3cccc(C(F)(F)F)c3)cc2s1 | 0.81 | 
O=C1COc2cc(Nc3cccc(C(F)(F)F)c3)ccc2N1 | 0.29 | 
O=C1CSc2cc(Nc3cccc(C(F)(F)F)c3)ccc2N1 | 0.051 | solubility thermodynamic at 48 h [1]: 1700 µg/mL (≈ 5240 µM); solubility thermodynamic at 48 h [2]: < 1 µg/mL; Retention_time [4]: 28.2 min; IC50 (A549): 4.1 µM; IC50 (HCT-116): 6.8 µM; IC50 (MCF7): 6.5 µM
CN1C(=O)CCc2cc(Nc3cccc(C(F)(F)F)c3)ccc21 | > 6.3 | 
FC(F)(F)c1cccc(Nc2ccc3c(c2)CCC(=S)N3)c1 | 0.19 | 
O=C1CCCc2cc(Nc3cccc(C(F)(F)F)c3)ccc2N1 | 0.05 | solubility thermodynamic at 48 h [1]: 7390 µg/mL (≈ 23100 µM); solubility thermodynamic at 48 h [2]: < 1 µg/mL; Retention_time [4]: 27 min; IC50 (A549): 4.5 µM; IC50 (HCT-116): 5.7 µM; IC50 (MCF7): 3.9 µM
O=C1CCc2cc(Nc3cccc(C(F)(F)F)c3)cc(F)c2N1 | 0.43 | 
O=C1CCc2cc(Nc3cccc(C(F)(F)F)c3)c(F)cc2N1 | 0.92 | 
O=C1CSc2cc(Nc3cc(C(F)(F)F)ccn3)ccc2N1 | 0.035 | solubility thermodynamic at 48 h [1]: 669 µg/mL (≈ 2060 µM); solubility thermodynamic at 48 h [2]: 1.11 µg/mL (≈ 3.41 µM); Retention_time [4]: 13.8 min; IC50 (A549): 1.5 µM; IC50 (HCT-116): 2.6 µM; IC50 (MCF7): 2.8 µM
O=C1CCCc2cc(Nc3cc(C(F)(F)F)ccn3)ccc2N1 | 0.05 | solubility thermodynamic at 48 h [1]: 4820 µg/mL (≈ 15000 µM); solubility thermodynamic at 48 h [2]: 8.07 µg/mL (≈ 25.1 µM); Retention_time [4]: 10.8 min; IC50 (A549): 5 µM; IC50 (HCT-116): 6.5 µM; IC50 (MCF7): 9.1 µM
